Test system: Fibroblast
Experiment: Multiplex assay against human fibroblast
Format: toxicity, cell-based
Outline: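 Live cells were stained at seeding with Hoechst33342, BioTracker Green Microtubule Cytoskeleton Dye, MitoTracker Red and Annexin V Alexa Fluor 680, then imaged on a CQ1 microscope at 37°C and 5% CO2 after compound addition. CellPathfinder machine-learning gating split cells into Hoechst high-intensity objects or normal cells. Normal cells were split into healthy, pyknosed or fragmented nuclei, and pyknosed cells into mitotic or apoptotic. Tubulin, mitochondrial-mass and membrane-permeability phenotypes are per cents of healthy-nucleus cells.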

[1] = 12 h, 1 µM, compound concentration 1 uM, replicate 1
[2] = 12 h, 1 µM, compound concentration 1 uM, replicate 2
[3] = 12 h, 10 µM, compound concentration 10 uM, replicate 1
[4] = 12 h, 10 µM, compound concentration 10 uM, replicate 2
[5] = 24 h, 1 µM, compound concentration 1 uM, replicate 1
[6] = 24 h, 1 µM, compound concentration 1 uM, replicate 2
[7] = 24 h, 10 µM, compound concentration 10 uM, replicate 1
[8] = 24 h, 10 µM, compound concentration 10 uM, replicate 2
[9] = 48 h, 1 µM, compound concentration 1 uM, replicate 1
[10] = 48 h, 1 µM, compound concentration 1 uM, replicate 2
[11] = 48 h, 10 µM, compound concentration 10 uM, replicate 1
[12] = 48 h, 10 µM, compound concentration 10 uM, replicate 2

CN[C@@H](C)C(=O)N[C@H](C(=O)N1CCC[C@H]1C(=O)Nc1snnc1-c1ccccc1)C1CCCCC1 [GDC-0152]
Population Apoptotic (%) [1]: 70%
Population Fragmented Nuclei (%) [1]: 14%
Population Healthy Nuclei (%) [1]: 68%
Population Hoechst High Intensity Objects (%) [1]: 4%
Population Membrane Permeable-Phenotype (%) [1]: 1%
Population Mitochondria Different-Phenotype (%) [1]: 6%
Population Mitotic Cells (%) [1]: 30%
Population Normal (%) [1]: 95%
Population Pyknosed Nuclei (%) [1]: 16%
Population Tubulin-Different-Phenotype (%) [1]: 38%
Total Cell Count [1]: 127
Population Apoptotic (%) [2]: 33%
Population Fragmented Nuclei (%) [2]: 16%
Population Healthy Nuclei (%) [2]: 56%
Population Hoechst High Intensity Objects (%) [2]: 6%
Population Membrane Permeable-Phenotype (%) [2]: 6%
Population Mitochondria Different-Phenotype (%) [2]: 9%
Population Mitotic Cells (%) [2]: 66%
Population Normal (%) [2]: 93%
Population Pyknosed Nuclei (%) [2]: 26%
Population Tubulin-Different-Phenotype (%) [2]: 62%
Total Cell Count [2]: 121
Population Apoptotic (%) [3]: 38%
Population Fragmented Nuclei (%) [3]: 17%
Population Healthy Nuclei (%) [3]: 59%
Population Hoechst High Intensity Objects (%) [3]: 6%
Population Membrane Permeable-Phenotype (%) [3]: 0%
Population Mitochondria Different-Phenotype (%) [3]: 13%
Population Mitotic Cells (%) [3]: 61%
Population Normal (%) [3]: 93%
Population Pyknosed Nuclei (%) [3]: 22%
Population Tubulin-Different-Phenotype (%) [3]: 80%
Total Cell Count [3]: 144
Population Apoptotic (%) [4]: 24%
Population Fragmented Nuclei (%) [4]: 26%
Population Healthy Nuclei (%) [4]: 34%
Population Hoechst High Intensity Objects (%) [4]: 10%
Population Mitochondria Different-Phenotype (%) [4]: 10%
Population Mitotic Cells (%) [4]: 75%
Population Normal (%) [4]: 90%
Population Pyknosed Nuclei (%) [4]: 39%
Population Tubulin-Different-Phenotype (%) [4]: 65%
Total Cell Count [4]: 150
Population Apoptotic (%) [5]: 60%
Population Fragmented Nuclei (%) [5]: 20%
Population Healthy Nuclei (%) [5]: 63%
Population Hoechst High Intensity Objects (%) [5]: 2%
Population Membrane Permeable-Phenotype (%) [5]: 1%
Population Mitochondria Different-Phenotype (%) [5]: 1%
Population Mitotic Cells (%) [5]: 40%
Population Normal (%) [5]: 97%
Population Pyknosed Nuclei (%) [5]: 16%
Population Tubulin-Different-Phenotype (%) [5]: 30%
Total Cell Count [5]: 123
Population Apoptotic (%) [6]: 37%
Population Fragmented Nuclei (%) [6]: 22%
Population Healthy Nuclei (%) [6]: 55%
Population Hoechst High Intensity Objects (%) [6]: 9%
Population Membrane Permeable-Phenotype (%) [6]: 2%
Population Mitochondria Different-Phenotype (%) [6]: 11%
Population Mitotic Cells (%) [6]: 62%
Population Normal (%) [6]: 90%
Population Pyknosed Nuclei (%) [6]: 22%
Population Tubulin-Different-Phenotype (%) [6]: 61%
Total Cell Count [6]: 133
Population Apoptotic (%) [7]: 67%
Population Fragmented Nuclei (%) [7]: 14%
Population Healthy Nuclei (%) [7]: 58%
Population Hoechst High Intensity Objects (%) [7]: 5%
Population Membrane Permeable-Phenotype (%) [7]: 0%
Population Mitochondria Different-Phenotype (%) [7]: 21%
Population Mitotic Cells (%) [7]: 32%
Population Normal (%) [7]: 94%
Population Pyknosed Nuclei (%) [7]: 26%
Population Tubulin-Different-Phenotype (%) [7]: 83%
Total Cell Count [7]: 135
Population Apoptotic (%) [8]: 41%
Population Fragmented Nuclei (%) [8]: 33%
Population Healthy Nuclei (%) [8]: 34%
Population Hoechst High Intensity Objects (%) [8]: 8%
Population Membrane Permeable-Phenotype (%) [8]: 16%
Population Mitochondria Different-Phenotype (%) [8]: 22%
Population Mitotic Cells (%) [8]: 58%
Population Normal (%) [8]: 91%
Population Pyknosed Nuclei (%) [8]: 31%
Population Tubulin-Different-Phenotype (%) [8]: 68%
Total Cell Count [8]: 157
Population Apoptotic (%) [9]: 47%
Population Fragmented Nuclei (%) [9]: 23%
Population Healthy Nuclei (%) [9]: 60%
Population Hoechst High Intensity Objects (%) [9]: 1%
Population Membrane Permeable-Phenotype (%) [9]: 0%
Population Mitochondria Different-Phenotype (%) [9]: 1%
Population Mitotic Cells (%) [9]: 52%
Population Normal (%) [9]: 98%
Population Pyknosed Nuclei (%) [9]: 16%
Population Tubulin-Different-Phenotype (%) [9]: 48%
Total Cell Count [9]: 132
Population Apoptotic (%) [10]: 57%
Population Fragmented Nuclei (%) [10]: 38%
Population Healthy Nuclei (%) [10]: 44%
Population Hoechst High Intensity Objects (%) [10]: 5%
Population Membrane Permeable-Phenotype (%) [10]: 2%
Population Mitochondria Different-Phenotype (%) [10]: 14%
Population Mitotic Cells (%) [10]: 42%
Population Normal (%) [10]: 94%
Population Pyknosed Nuclei (%) [10]: 17%
Population Tubulin-Different-Phenotype (%) [10]: 67%
Total Cell Count [10]: 159
Population Apoptotic (%) [11]: 76%
Population Fragmented Nuclei (%) [11]: 23%
Population Healthy Nuclei (%) [11]: 45%
Population Hoechst High Intensity Objects (%) [11]: 6%
Population Membrane Permeable-Phenotype (%) [11]: 0%
Population Mitochondria Different-Phenotype (%) [11]: 22%
Population Mitotic Cells (%) [11]: 23%
Population Normal (%) [11]: 93%
Population Pyknosed Nuclei (%) [11]: 31%
Population Tubulin-Different-Phenotype (%) [11]: 81%
Total Cell Count [11]: 145
Population Apoptotic (%) [12]: 44%
Population Fragmented Nuclei (%) [12]: 39%
Population Healthy Nuclei (%) [12]: 42%
Population Membrane Permeable-Phenotype (%) [12]: 19%
Population Mitochondria Different-Phenotype (%) [12]: 17%
Population Mitotic Cells (%) [12]: 55%
Population Pyknosed Nuclei (%) [12]: 18%
Population Tubulin-Different-Phenotype (%) [12]: 88%
Total Cell Count [12]: 159

Reference: ChEMBL document CHEMBL5058577, “EUbOPEN Chemogenomics Library 2 (Multiplex)” (2022)
